Activity calls are given as the source filed them. No cut-off for these calls is given here.
Tests used:
Mus musculus [1] = experiment: Narcotic antagonist activity in sc dosed mouse assessed as inhibition of oxymorphone-induced narcosis; type: functional
Procedure, shortened: (§1)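 Given subcutaneously as salts in aqueous solution, with doses expressed as free base. ED50 was derived by probit analysis of dose-response data using at least three dose levels and at least six animals per dose level.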

Mus musculus [2] = experiment: Toxicity in mouse assessed as convulsion at 40 mg/kg, sc; type: organism-based; design: dose 40 mg/kg, route subcutaneous; conditions: in vivo
Procedure, shortened: (§2)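 Given subcutaneously as salts in aqueous solution, with dose expressed as free base.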

Mus musculus [3] = experiment: Analgesic activity in mouse assessed as inhibition of phenylquinone-induced writhing at 40 mg/kg, sc; type: functional, organism-based; design: dose 40 mg/kg; procedure, shortened: as §2
Mus musculus [4] = experiment: Narcotic antagonist activity in sc dosed mouse assessed as inhibition of oxymorphone-induced straub tail response; type: functional; procedure, shortened: as §1
Mus musculus [5] = experiment: Toxicity in mouse assessed as convulsion at 80 mg/kg, sc; type: organism-based; design: dose 80 mg/kg, route subcutaneous; conditions: in vivo; procedure, shortened: as §2
Rattus norvegicus = experiment: Narcotic antagonist activity in sc dosed rat assessed as inhibition of morphine-induced analgesic activity by tail flick test; type: functional; procedure, shortened: as §1
Mus musculus [6] = experiment: Analgesic activity in sc dosed mouse assessed as inhibition of phenylquinone-induced writhing; type: functional; procedure, shortened: as §1
Mus musculus [7] = experiment: Narcotic antagonist activity in mouse assessed as inhibition of oxymorphone-induced straub tail response at 40 mg/kg, sc; type: functional, organism-based; design: dose 40 mg/kg; procedure, shortened: as §2
Mus musculus [8] = experiment: Toxicity in mouse assessed as tremor at 40 mg/kg, sc; type: organism-based; design: dose 40 mg/kg, route subcutaneous; conditions: in vivo; procedure, shortened: as §2
Mus musculus [9] = experiment: Toxicity in mouse assessed as depression at 40 mg/kg, sc; type: organism-based; design: dose 40 mg/kg, route subcutaneous; conditions: in vivo; procedure, shortened: as §2

Question: Which ED50 (Mus musculus [1]) does the source give for CCC12CC3CC(c4ccc(O)cc41)C(C2)N3CC1CCC1 (stereo unspecified) here?
Answer: Its ED50 is 5 mg/kg.

Question: What about the Activity (Mus musculus [2]) of the same compound?
Answer: Its Activity is “Toxic”.

Question: What about the inhibition (Mus musculus [3]) of the same compound?
Answer: The inhibition was “inactive”.

Question: What about the ED50 (Mus musculus [4]) of the same compound?
Answer: The ED50 was 15 mg/kg.

Question: What about the Activity (Mus musculus [5]) of the same compound?
Answer: Its Activity is “Toxic”.

Question: And the ED50 (Rattus norvegicus)?
Answer: Its ED50 is 10 mg/kg.

Question: For CCC12CC3CC(c4ccc(O)cc41)C(C2)N3 (stereo unspecified), which Activity (Mus musculus [2]) is on record?
Answer: The Activity was “Toxic”.

Question: And the Activity (Mus musculus [5])?
Answer: Its Activity is “Toxic”.

Question: And the ED50 (Mus musculus [6])?
Answer: The ED50 was 12.9 mg/kg.

Question: What about the inhibition (Mus musculus [7]) of the same compound?
Answer: Its inhibition is “inactive”.

Question: For CC12CC3CC(c4ccc(O)cc41)C(C2)N3 (stereo unspecified), which Activity (Mus musculus [5]) is on record?
Answer: Its Activity is “Toxic”.

Question: For CCC12CC3CC(c4ccc(O)cc41)C(C2)N3CC1CC1 (stereo unspecified), which ED50 (Mus musculus [1]) is on record?
Answer: The ED50 was 0.32 mg/kg.

Question: And the inhibition (Mus musculus [3])?
Answer: Its inhibition is “Active”.

Question: What about the ED50 (Mus musculus [4]) of the same compound?
Answer: The ED50 was 2.24 mg/kg.

Question: And the Activity (Mus musculus [5])?
Answer: The Activity was “Toxic”.

Question: What about the ED50 (Rattus norvegicus) of the same compound?
Answer: Its ED50 is 0.44 mg/kg.

Question: Which Activity (Mus musculus [8]) does the source give for C=CCN1C2CC3c4ccc(O)cc4C(CC)(C2)CC31 (stereo unspecified) here?
Answer: Its Activity is “Toxic”.

Question: What about the ED50 (Mus musculus [1]) of the same compound?
Answer: The ED50 was 1 mg/kg.

Question: And the ED50 (Mus musculus [4])?
Answer: The ED50 was 8 mg/kg.

Question: And the Activity (Mus musculus [5])?
Answer: The Activity was “Toxic”.

Question: And the ED50 (Mus musculus [6])?
Answer: Its ED50 is 20 mg/kg.

Question: What about the ED50 (Rattus norvegicus) of the same compound?
Answer: The ED50 was 3.3 mg/kg.

Question: How did the ED50 (Mus musculus [1]) turn out when CC12CC3CC(c4ccc(O)cc41)C(C2)N3CC1CC1 (stereo unspecified) was run?
Answer: Its ED50 is 0.63 mg/kg.

Question: What about the inhibition (Mus musculus [3]) of the same compound?
Answer: The inhibition was “Active”.

Question: What about the ED50 (Mus musculus [4]) of the same compound?
Answer: Its ED50 is 0.96 mg/kg.

Question: And the Activity (Mus musculus [5])?
Answer: The Activity was “Toxic”.

Question: What about the ED50 (Rattus norvegicus) of the same compound?
Answer: Its ED50 is 0.64 mg/kg.

Question: Which ED50 (Mus musculus [1]) does the source give for CC(C)=CCN1CC[C@]2(C)c3cc(O)ccc3C[C@H]1[C@H]2C [(+)-PENTAZOCINE] here?
Answer: The ED50 was 10.1 mg/kg.

Question: What about the ED50 (Mus musculus [4]) of the same compound?
Answer: Its ED50 is 12 mg/kg.

Question: And the ED50 (Mus musculus [6])?
Answer: The ED50 was 3.7 mg/kg.

Question: Which inhibition (Mus musculus [3]) does the source give for CC12CC3CC(c4ccc(O)cc41)C(C2)N3CC1CCC1 (stereo unspecified) here?
Answer: Its inhibition is “inactive”.

Question: And the Activity (Mus musculus [5])?
Answer: The Activity was “Toxic”.

Question: What about the inhibition (Mus musculus [7]) of the same compound?
Answer: The inhibition was “inactive”.

Question: How did the ED50 (Mus musculus [1]) turn out when C=CCN1CC[C@]23c4c5ccc(O)c4O[C@H]2[C@@H](O)C=C[C@H]3[C@H]1C5 [NALORPHINE] was run?
Answer: Its ED50 is 0.58 mg/kg.

Question: And the ED50 (Mus musculus [6])?
Answer: Its ED50 is 0.77 mg/kg.

Question: And the ED50 (Rattus norvegicus)?
Answer: The ED50 was 0.38 mg/kg.

Question: How did the Activity (Mus musculus [5]) turn out when CN1C2CC3c4ccc(O)cc4C(C)(C2)CC31 (stereo unspecified) was run?
Answer: The Activity was “Toxic”.

Question: What about the ED50 (Mus musculus [6]) of the same compound?
Answer: Its ED50 is 31.8 mg/kg.

Question: And the inhibition (Mus musculus [7])?
Answer: Its inhibition is “inactive”.

Question: Which results are given for CCC12CC3CC(c4ccc(O)cc41)C(C2)N3C (stereo unspecified)?
Answer: Activity (Mus musculus [5]): Toxic; ED50 (Mus musculus [6]): 24.3 mg/kg; inhibition (Mus musculus [7]): inactive

Question: CC12CC3CC(c4ccc(O)cc41)C(C2)N3CCC1CC1 (stereo unspecified) was tested. Which inhibition (Mus musculus [3]) did it give?
Answer: The inhibition was “inactive”.

Question: And the Activity (Mus musculus [5])?
Answer: Its Activity is “Toxic”.

Question: And the inhibition (Mus musculus [7])?
Answer: Its inhibition is “inactive”.

Question: CN1CC[C@]23c4c5ccc(O)c4O[C@H]2[C@@H](O)C=C[C@H]3[C@H]1C5 [MORPHINE] was tested. Which ED50 (Mus musculus [6]) did it give?
Answer: The ED50 was 0.26 mg/kg.

Question: How did the Activity (Mus musculus [9]) turn out when CCC12CC3CC(c4ccc(O)cc41)C(C2)N3CCC1CC1 (stereo unspecified) was run?
Answer: The Activity was “Toxic”.

Question: And the inhibition (Mus musculus [3])?
Answer: Its inhibition is “Active”.

Question: What about the ED50 (Mus musculus [4]) of the same compound?
Answer: Its ED50 is over 20 mg/kg.

Question: And the Activity (Mus musculus [5])?
Answer: Its Activity is “Toxic”.

Question: And the ED50 (Rattus norvegicus)?
Answer: The ED50 was over 20 mg/kg.
